# Published values pooled from the literature.
# Lines come from different studies, so protocols differ.
# Target: Dual specificity mitogen-activated protein kinase kinase 5 (MAP2K5, Homo sapiens, UniProt Q13163)
# One construct used (Q13163 1-448): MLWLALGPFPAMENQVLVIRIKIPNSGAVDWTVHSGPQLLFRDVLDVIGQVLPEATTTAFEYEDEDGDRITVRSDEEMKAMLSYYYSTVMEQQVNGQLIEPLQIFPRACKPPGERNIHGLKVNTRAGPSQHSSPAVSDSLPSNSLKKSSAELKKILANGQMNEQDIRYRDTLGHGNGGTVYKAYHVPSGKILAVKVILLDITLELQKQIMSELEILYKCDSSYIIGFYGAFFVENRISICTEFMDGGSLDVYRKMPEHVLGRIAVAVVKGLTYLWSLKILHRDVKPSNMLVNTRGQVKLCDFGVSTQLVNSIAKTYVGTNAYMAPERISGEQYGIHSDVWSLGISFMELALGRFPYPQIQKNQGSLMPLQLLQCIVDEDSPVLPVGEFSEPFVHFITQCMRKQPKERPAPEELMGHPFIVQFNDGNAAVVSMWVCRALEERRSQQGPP
Structure (SMILES),observed,technique,tested at,remaining binding [%]
CC(=O)C1=C(C)N(c2cccc(C(F)(F)F)c2)C(=O)N[C@@H]1c1ccc(C#N)nc1,cell-free assay,competition with immobilised ligand,1 µM,100
FC(F)(F)Oc1cccc(-c2cnc3ccc(-c4ccncc4)nn23)c1,cell-free assay,competition with immobilised ligand,5 µM,35
O=C(c1ccc(Nc2ncc(Cl)c(-c3ccc(Cl)s3)n2)cc1)N1CCC(N2CCCC2)CC1,binding,competition with immobilised ligand,1 µM,0.85
O=C(NCC1CCOCC1)c1n[nH]cc1NC(=O)c1c(F)cccc1F,binding,competition with immobilised ligand,1 µM,68
CC1CCCN1c1nccc(-c2cnn3ncccc23)n1 (stereo not shown),binding,,1 µM,100
CS(=O)(=O)N1CCCC(NC(=O)[C@H](CCC2CCCCC2)NC(=O)c2ccc(CNc3ncnc4c3nnn4-c3ccccc3)cc2)C1 (stereo partly shown),cell-free assay,competition with immobilised ligand,0.1 µM,100
C[C@@H](c1ccc(-n2cnc3c(N)ncnc32)cc1)N1CCc2nn(C)c(Cc3ccccc3)c2C1=O,binding,competition with immobilised ligand,0.1 µM,40
COc1ccc2c(O[C@@H]3C[C@H]4C(=O)N[C@]5(C(=O)O)CC5/C=C\CCCCC[C@H](NC(=O)OC5CCCC5)C(=O)N4C3)cc(-c3csc(NC(=O)C(C)C)n3)nc2c1C (stereo partly shown),cell-free assay,competition with immobilised ligand,1 µM,71
COc1ccnn2ncc(-c3ccnc(N(C)C)n3)c12,binding,,1 µM,76
C[C@@H]1CN(c2cc(-c3nn(C)c4ccc(OC5(C)CC5)cc34)ncn2)C[C@H](C)O1,cell-free assay,competition with immobilised ligand,1 µM,93
N[C@H]1CCN(c2nccc(-c3cnn4ncccc34)n2)C1,binding,,1 µM,69
CNC(=O)[C@@H]1CC[C@@H](n2c(-c3ccc4cnccc4c3)nc3ccc(C(=O)NCc4cccc(C(N)=O)c4)cc32)C1,binding,competition with immobilised ligand,1 µM,53
CN(C)c1nccc(-c2cnc3ncccn23)n1,binding,,1 µM,48
CCN1CCN(Cc2ccc(C(=O)Nc3ccc(C)c(Oc4ccc5c(c4)CC(=O)N5)c3)cc2C(F)(F)F)CC1,binding,competition with immobilised ligand,1 µM,100
C[C@@H]1CCN(c2nccc(-c3cnn4ncccc34)n2)C1,binding,,1 µM,71
O=C(NCCCN1CCOCC1)c1ccc(Nc2nccc(-c3cc4ccccc4s3)n2)cc1,binding,competition with immobilised ligand,1 µM,36
Cc1c[nH]c2nccc(Oc3c(F)cc(Nc4cc(Cl)nc(N)n4)cc3F)c12,cell-free assay,competition with immobilised ligand,0.1 µM,82
O=C(NCCCN1CCOCC1)c1ccc(Nc2ncc(Cl)c(-c3ccc(Cl)s3)n2)cc1,binding,competition with immobilised ligand,1 µM,6.9
Cc1noc([C@H]2C[C@@H](c3ccc(C(F)(F)F)cc3)CN(C(=O)N3CCS(=O)(=O)C3)C2)n1,cell-free assay,competition with immobilised ligand,1 µM,78
CN(CCCC(F)(F)F)c1nccc(-c2cnn3ncccc23)n1,binding,,1 µM,100
O=C(O)c1cc(-c2ccc(C3CCNCC3)cc2)c2ccc(-c3ccc(C(F)(F)F)cc3)cc2c1,cell-free assay,competition with immobilised ligand,1 µM,96
COc1cnc(Nc2cccc(S(N)(=O)=O)c2)nc1N1CCN(c2ccccc2)CC1,binding,competition with immobilised ligand,1 µM,84
